The values below come from ChEMBL document CHEMBL1629441, “Synthesis, in vitro and in vivo biological evaluation, and comprehensive understanding of structure-activity relationships of dipeptidyl boronic acid proteasome inhibitors constructed from β-amino acids” (J Med Chem, 2010).

The subject of series [1] is PC-3. The experiment in a line: Cytotoxicity against human PC3 cells after 72 hrs by MTT assay. In kind it is functional, cell-based. As to conditions: PC-3, 72 h. The method, boiled down: (§1)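 MTT growth assay: 3000 cells per well seeded, after 24 h exposed to 10 drug concentrations for 72 h, then MTT (5 mg/mL stock) 4 h at 37 °C. Formazan dissolved in DMSO, absorbance at 540 nm. Points in triplicate; IC50 is mean of at least three independent determinations. Cells grown at 37 °C, 5% CO2 with FBS.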
A general note: Formazan colour is commonly taken as a measure of viable cells.

Series [2] in a line: Mean residence time (0-t) in Sprague-Dawley rat at 1 mg/kg, ig. The format is ADME, organism-based. Details: dose 1 mg/kg, route intragastric. As to conditions: in vivo, po. Summed up:
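Male SD rats dosed intragastrically at 1.0 mg/kg from 0.5 mg/mL solution in 1% ethanol, 1% Tween80, 98% buffered saline. Heparinized blood (n = 4) centrifuged 4000 rpm, 5 min, 4 °C; plasma lower limit of detection 5 ng/mL.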

Series [3] has as its system Rattus norvegicus. The experiment in a line: Toxicity in Sprague-Dawley rat assessed as incidence of mortality at 1 mg/kg, iv after 10 hrs. The format is organism-based. Also noted: dose 1 mg/kg, route intravenous. As to conditions: in vivo. Summed up:
(§2)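 Male SD rats dosed once at 1.0 mg/kg, iv bolus or intragastric, during the PK study. Dosing solution 0.5 mg/mL in 1% ethanol, 1% Tween80, 98% buffered saline. Animals observed for death and toxic reactions over 10 h. n = 4 per PK group.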

Series [4] concerns HepG2. Briefly: Cytotoxicity against human HepG2 cells after 72 hrs by MTT assay. Particulars: HepG2, 72 h. The format is functional, cell-based. The method, boiled down: as §1
Series [5] has as its system SW480. Briefly: Cytotoxicity against human SW480 cells after 72 hrs by MTT assay. The format is functional, cell-based. Particulars: SW480, 72 h. The method, boiled down: as §1
A short description of series [6]: Cytotoxicity against human RPMI18226 cells after 72 hrs by MTT assay. In kind it is functional, cell-based. Particulars: RPMI18226, 72 h. Summed up:
as §1

Series [7] has as its system BXPC-3. Briefly: Cytotoxicity against human BxPC3 cells after 72 hrs by MTT assay. The format is functional, cell-based. As to conditions: BXPC-3, 72 h. Summed up:
as §1

Series [8] in a line: Mean residence time (0-t) in Sprague-Dawley rat at 1 mg/kg, iv. Details: dose 1 mg/kg, route intravenous. As to conditions: in vivo. In kind it is ADME, organism-based. Summed up: (§3)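 Male SD rats given single 1.0 mg/kg iv bolus of solution (0.5 mg/mL) in 1% ethanol, 1% Tween80, 98% buffered saline. Heparinized blood samples (n = 4) centrifuged 4000 rpm, 5 min, 4 °C; plasma concentrations used to derive PK parameters.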

Series [9] has as its system A549. The experiment in a line: Cytotoxicity against human A549 cells after 72 hrs by MTT assay. The format is functional, cell-based. As to conditions: A549, 72 h. Summed up:
as §1

A short description of series [10]: Inhibition of human 20S proteasome chymotrypsin-like activity by fluorimetric assay. As to conditions: read-out: IC50. The method, boiled down:
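Human 20S proteasome preincubated with test compound, then Suc-Leu-Leu-Val-Tyr-AMC hydrolysis monitored 1 h at 37 °C by fluorescence (excitation 360 nm, 465 nm). Buffer pH 7.5: 20 mM Tris, 1 mM DTT, 10% glycerol, 0.02% (w/v) SDS; DMSO 3% (v/v) final. IC50 from five concentrations, each in duplicate; bortezomib standard.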

Series [11] deals with SK-OV-3. Briefly: Cytotoxicity against human SKOV3 cells after 72 hrs by MTT assay. As to conditions: SK-OV-3, 72 h. In kind it is functional, cell-based. The method, boiled down:
as §1

Series [12] concerns Rattus norvegicus. The experiment in a line: Toxicity in Sprague-Dawley rat assessed as incidence of mortality at 1 mg/kg, ig after 10 hrs. In kind it is organism-based. Also noted: dose 1 mg/kg, route intragastric. Particulars: in vivo, po. The method, boiled down: as §2
Series [13] has as its system HL-60. Briefly: Cytotoxicity against human HL60 cells after 72 hrs by MTT assay. As to conditions: HL-60, 72 h. In kind it is functional, cell-based. The method, boiled down: as §1
The nature of series [14]: Systemic clearance in Sprague-Dawley rat at 1 mg/kg, iv. In kind it is ADME, organism-based. Also noted: dose 1 mg/kg, route intravenous. As to conditions: in vivo. Summed up: as §3
Series [15] can be described thus: Cmax in Sprague-Dawley rat at 1 mg/kg, iv. Particulars: in vivo. In kind it is ADME, organism-based. Also noted: dose 1 mg/kg, route intravenous. The method, boiled down:
as §3

The nature of series [16]: Tmax in Sprague-Dawley rat at 1 mg/kg, iv. In kind it is ADME, organism-based. Details: dose 1 mg/kg, route intravenous. Particulars: in vivo. The method, boiled down: as §3
A short description of series [17]: Apparent volume of distribution in Sprague-Dawley rat at 1 mg/kg, iv. Details: dose 1 mg/kg, route intravenous. The format is ADME, organism-based. As to conditions: in vivo, read-out: Vz. The method, boiled down: as §3
Series [18] in a line: AUC (0-t) in Sprague-Dawley rat at 1 mg/kg, iv. The format is ADME, organism-based. Also noted: dose 1 mg/kg, route intravenous. Particulars: plasma. The method, boiled down:
as §3

Series [19] can be described thus: Terminal half life in Sprague-Dawley rat at 1 mg/kg, iv. The format is ADME, organism-based. As to conditions: in vivo. Details: dose 1 mg/kg, route intravenous. The method, boiled down:
as §3

Usually IC50 stands for the point on the concentration scale where inhibition reaches its midpoint. By MRT last is commonly meant a mean duration of stay, worked out from the concentration-time curve. For orientation: clearance means a measure of how efficiently the substance is removed, as volume per time. High values mean a high capacity for elimination, low ones a low capacity for elimination. One may read the Cmax as the highest concentration seen after dosing. In general, Tmax refers to the time at which the peak concentration occurs. Usually AUC(0-t) stands for the area under the concentration-time curve up to a stated or last time point. A high value points to more exposure. What is called half-life is how long it takes for the measured level to halve. A high value points to slow decline.

On to `CC(C)C[C@H](NC(=O)[C@H](Cc1ccccc1)NC(=O)c1cnccn1)B(O)O` [BORTEZOMIB], for which the IC50 in series [1] is 8.3 nM; in series [4], 25.2 nM; in series [5], 12.3 nM; in series [6], 3.5 nM; in series [7] it was 19.4 nM; in [9], 13.9 nM. Moreover, the IC50 in series [10] came to 1.54 nM; in [11], 66.8 nM; in series [13], 3.5 nM. Also, the MRT last in [2] amounted to 7.69 h; in series [8], 1.4 h. Besides, the Activity entry in [3] and in series [12] was “Toxic” each time.
Regarding `CC(C)C[C@H](NC(=O)CC(NC(=O)c1ccc2ccccc2c1)c1cccc(F)c1)B(O)O` (stereo partly specified), the IC50 came to 2990 nM in series [1]; 6990 nM in series [4]; 2380 nM in series [5]; 330 nM in series [6]; 3540 nM in [7]; 2020 nM in series [9]. The IC50 in [10] is 3.01 nM; in series [11], 8770 nM; in series [13], 530 nM. The clearance in series [14] is 9.6 mL/min/kg. The highest level in series [15] (Cmax) was 5790 ng/mL. The Activity entry in series [3] and in [12] was “Non-toxic” each time. Also, the Tmax in [16] came to 1.8 min. In [8], this compound showed an MRT last of 1.4 h. In [17], the Vd was determined as 3.9 L/kg. In series [18], this compound gave an AUC(0-t) of 1710 ng·h/mL. In [19], this compound showed a half-life of 4.5 h.
